From ChEMBL document CHEMBL1153869, “Preparation and antimicrobial behaviour of quaternary ammonium thiol derivatives able to be grafted on metal surfaces” (2009)

How the values were obtained:
Staphylococcus aureus [1] = assay: Antibacterial activity against Staphylococcus aureus ATCC 6538 after 5 days; format: functional; settings: ATCC 6538, 120 h
Outline: (§1)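 From bacterial MIC plates after 5 days of incubation, the three sub-dose wells showing no growth were streaked onto trypticase soy agar. MLC was the lowest concentration leaving no viable bacteria after subculture on antibiotic-free medium. Three independent experiments were run.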

Pseudomonas aeruginosa [2] = assay: Antibacterial activity against Pseudomonas aeruginosa ATCC 9027 after 24 hrs by serial dilution method; format: functional; settings: ATCC 9027, 24 h
Outline: (§2)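 Bacteria were grown overnight on a TSA slant, transferred into M9GY (pH 7.0) and incubated overnight at 30 °C. Third-generation, exponential-phase cells were adjusted to OD660 0.05 (about 5.10⁶–5.10⁷ cfu/mL). Initial solutions in methanol/water 1:1 were serially diluted automatically in microtitre plates. MIC was the lowest concentration with no turbidity after 24 h at 30 °C. Three independent experiments were run.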

Candida albicans [3] = assay: Antifungal activity against Candida albicans ATCC 10231 after 72 hrs by serial dilution method; settings: ATCC 10231, 72 h
Pseudomonas aeruginosa [4] = assay: Antibacterial activity against Pseudomonas aeruginosa ATCC 9027 after 5 days; format: functional; settings: ATCC 9027, 120 h; outline: as §1
Aspergillus niger [5] = assay: Antifungal activity against Aspergillus niger ATCC 6275 after 7 days; format: functional; settings: ATCC 6275, 168 h
Outline: (§3)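 From fungal MIC plates after 7 days of incubation, the three sub-dose wells showing no growth were streaked onto Sabouraud dextrose agar. MLC was the lowest concentration leaving no viable fungi after subculture on drug-free medium. Three independent experiments were run.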

Candida albicans [6] = assay: Antifungal activity against Candida albicans ATCC 10231 after 7 days; format: functional; settings: ATCC 10231, 168 h; outline: as §3
Staphylococcus aureus [7] = assay: Antibacterial activity against Staphylococcus aureus ATCC 6538 after 24 hrs by serial dilution method; format: functional; settings: ATCC 6538, 24 h; outline: as §2
Aspergillus niger [8] = assay: Antifungal activity against Aspergillus niger ATCC 6275 after 72 hrs by serial dilution method; settings: ATCC 6275, 72 h

| Compound | MLC (Staphylococcus aureus [1]) | MIC (Pseudomonas aeruginosa [2]) | MIC (Candida albicans [3]) | MLC (Pseudomonas aeruginosa [4]) | MLC (Aspergillus niger [5]) | MLC (Candida albicans [6]) | MIC (Staphylococcus aureus [7]) | MIC (Aspergillus niger [8]) |
| --- | --- | --- | --- | --- | --- | --- | --- | --- |
| C[N+](C)(CCCCCCCCCCCS)Cc1ccccc1 | 682 µM | 1060 µM | 472 µM | > 1530 µM | 682 µM | > 896 µM | 682 µM | 351 µM |
| CCCCCCCCCCCCCC[N+](C)(C)CCCNC(=O)CCCCCCCCCCS | 188 µM | 442 µM | > 742 µM | 599 µM | > 74.2 µM | > 742 µM | 188 µM | 56.3 µM |
| C[N+](C)(C)CCCCCCCCCCCS | 56.6 µM | 557 µM | 1120 µM | > 1120 µM | > 131 µM | > 1900 µM | 56.6 µM | 56.6 µM |
| C[N+](C)(C)CCCNC(=O)CCCCCCCCCCS | > 395 µM | 595 µM | > 1070 µM | > 864 µM | > 395 µM | > 1070 µM | 105 µM | 105 µM |
| CCCCCCCCCCCCCC[N+](C)(C)Cc1ccccc1 [MIRISTALKONIUM CHLORIDE] | – | 93 µM | 8.36 µM | – | – | – | 3.2 µM | 4.74 µM |
| CCCCCCCCCC[N+](C)(C)CCCNC(=O)CCCCCCCCCCS | 32.5 µM | 171 µM | > 677 µM | 250 µM | > 60.7 µM | > 677 µM | 17.5 µM | 44.1 µM |
| CCCCCCCCCC[N+](C)(C)CCCCCCCCCCCS | 48 µM | 309 µM | 31.6 µM | 309 µM | 48 µM | > 61.3 µM | 11.6 µM | 31.6 µM |
| CCCCCCCCCCCCCC[N+](C)(C)CCCCCCCCCCCS | > 1520 µM | 1120 µM | 1520 µM | > 1520 µM | > 124 µM | > 1520 µM | 1310 µM | 90 µM |
| CCCCCCCCCCCC[N+](C)(C)CCCNC(=O)CCCCCCCCCCS | 38.2 µM | 184 µM | > 688 µM | 184 µM | > 61.7 µM | > 688 µM | 18.7 µM | 47 µM |
| C[N+](C)(CCCNC(=O)CCCCCCCCCCS)Cc1ccccc1 | 946 µM | 980 µM | > 1060 µM | > 1060 µM | > 946 µM | > 1060 µM | 592 µM | 773 µM |
| CCCCCCCCCCCC[N+](C)(C)CCCCCCCCCCCS | 73.3 µM | 326 µM | 39.5 µM | 326 µM | > 92.2 µM | > 63.4 µM | 34.7 µM | 67.2 µM |
